MIC data for four molecules are collected here from ChEMBL document CHEMBL1268850, “Search for antifungal compounds from the wood of durable tropical trees” (2010).

Converted amounts (≈) assume the structure as drawn.

Test [1] relates to Nakaseomyces glabratus. In words: Antifungal activity against Candida glabrata LMGO 44 after 5 days microdilution technique. It counts as functional. The note with it: LMGO 44, 120 h. In a few lines:
(§1)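 Yeasts were kept on potato dextrose agar and subcultured 2 days at 28 °C before testing. Broth microdilution followed CLSI M27-A2. Crude extracts were tested at 500 to 0.98 µg/mL and pure compounds at 256 to 0.5 µg/mL. Fluconazole (64 to 0.125 µg/mL) and itraconazole (16 to 0.031 µg/mL) served as references. Plates were incubated at 32 °C. MIC is the lowest concentration with no visible growth, in triplicate.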

In test [2] the test system is Pichia kudriavzevii. In words: Antifungal activity against Candida krusei LMGO 174 after 5 days microdilution technique. The class given is functional. As to conditions: LMGO 174, 120 h. In a few lines: as §1
A general note: In broth dilution the organism is exposed to a series of concentrations in liquid medium.

Test [3] deals with Candida parapsilosis. In words: Antifungal activity against Candida parapsilosis ATCC 22019 after 5 days microdilution technique. The class given is functional. The note with it: Lodderomyces parapsilosis, ATCC 22019, 120 h. In a few lines: as §1
Test [4] relates to Cryptococcus gattii species complex. In words: Antifungal activity against Cryptococcus gattii LMGO L1 after 5 days microdilution technique. The note with it: LMGO L1, 120 h. It counts as functional, Cryptococcus bacillisporus. In short, it runs like this:
as §1

Test [5] deals with Trichophyton rubrum. In words: Antifungal activity against Trichophyton rubrum LMGO 4218 after 5 days microdilution technique. It counts as functional. The note with it: LMGO 4218, 120 h. In a few lines:
(§2)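 Dermatophytes were maintained on potato dextrose agar and subcultured 5 days at 28 °C before testing. Microdilution followed CLSI M38-A, with extracts at 500 to 0.98 µg/mL and pure compounds at 256 to 0.5 µg/mL. Fluconazole and itraconazole were the references. Plates were incubated at 32 °C and read after 5 days. MIC is the lowest concentration preventing visible growth, in triplicate.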

Test [6] has as its system Nannizzia gypsea. In words: Antifungal activity against Microsporum gypseum LMGO 10 after 5 days microdilution technique. It counts as functional. The note with it: LMGO 10, 120 h. In a few lines: as §2
Test [7] concerns Candida albicans. In words: Antifungal activity against Candida albicans ATCC 10231 after 5 days microdilution technique. It counts as functional. As to conditions: ATCC 10231, 120 h. In a few lines:
as §1

Test [8] deals with Candida albicans. In words: Antifungal activity against Candida albicans LMGO 102 after 5 days microdilution technique. The class given is functional. The note with it: LMGO 102, 120 h. In a few lines: as §1
The test system of test [9] is Microsporum canis. In words: Antifungal activity against Microsporum canis LMGO 02 after 5 days microdilution technique. As to conditions: LMGO 02, 120 h. It counts as functional. In short, it runs like this:
as §2

In test [10] the test system is Trichophyton rubrum. In words: Antifungal activity against Trichophyton rubrum LMGO 08 after 5 days microdilution technique. It counts as functional. The note with it: LMGO 08, 120 h. In short, it runs like this: as §2
The subject of test [11] is Microsporum canis. In words: Antifungal activity against Microsporum canis LMGO 22 after 5 days microdilution technique. The note with it: LMGO 22, 120 h. It counts as functional. In a few lines:
as §2

Test [12] concerns Trichophyton mentagrophytes. In words: Antifungal activity against Trichophyton mentagrophytes LMGO 09 after 5 days microdilution technique. It counts as functional. As to conditions: LMGO 09, 120 h. In a few lines:
as §2

The test system of test [13] is Trichophyton rubrum. In words: Antifungal activity against Trichophyton rubrum LMGO 06 after 5 days microdilution technique. The class given is functional. The note with it: LMGO 06, 120 h. In short, it runs like this: as §2
The subject of test [14] is Nannizzia gypsea. In words: Antifungal activity against Microsporum gypseum LMGO 533 after 5 days microdilution technique. The class given is functional. As to conditions: LMGO 533, 120 h. In short, it runs like this: as §2
The subject of test [15] is Trichophyton mentagrophytes. In words: Antifungal activity against Trichophyton mentagrophytes LMGO 1931 after 5 days microdilution technique. It counts as functional. As to conditions: LMGO 1931, 120 h. In a few lines:
as §2

For test [16], the system named is Candida parapsilosis. In words: Antifungal activity against Candida parapsilosis LMGO 05 after 2 days microdilution technique. As to conditions: Lodderomyces parapsilosis, LMGO 05, 48 h.
In test [17] the test system is Candida parapsilosis. In words: Antifungal activity against Candida parapsilosis ATCC 22019 after 2 days microdilution technique. The note with it: Lodderomyces parapsilosis, ATCC 22019, 48 h.
Test [18] concerns Candida albicans. In words: Antifungal activity against Candida albicans ATCC 10231 after 2 days microdilution technique. As to conditions: ATCC 10231, 48 h.
For test [19], the system named is Cryptococcus gattii species complex. In words: Antifungal activity against Cryptococcus gattii LMGO L1 after 2 days microdilution technique. The note with it: LMGO L1, 48 h.
Test [20] has as its system Nakaseomyces glabratus. In words: Antifungal activity against Candida glabrata LMGO 44 after 2 days microdilution technique. The note with it: LMGO 44, 48 h.
Test [21] relates to Pichia kudriavzevii. In words: Antifungal activity against Candida krusei LMGO 174 after 2 days microdilution technique. The note with it: LMGO 174, 48 h.
Test [22] has as its system Candida albicans. In words: Antifungal activity against Candida albicans LMGO 102 after 2 days microdilution technique. The note with it: LMGO 102, 48 h.

`OC(Cn1cncn1)(Cn1cncn1)c1ccc(F)cc1F` [FLUCONAZOLE]: the MIC was 4 µg/mL (≈ 13.1 µM) in test [1]; 8 µg/mL (≈ 26.1 µM) in [2]; more than 64 µg/mL in test [3]; more than 64 µg/mL in test [4]; 32 µg/mL (≈ 104 µM) in test [5]; 16 µg/mL (≈ 52.2 µM) in test [6]. The MIC in [7] was more than 64 µg/mL; in test [8] it was 1 µg/mL (≈ 3.27 µM); in test [9] it was more than 64 µg/mL; in [10], 8 µg/mL (≈ 26.1 µM); in test [11] it was more than 64 µg/mL; in [12], 16 µg/mL (≈ 52.2 µM). In addition, the MIC turned out to be 4 µg/mL (≈ 13.1 µM) in test [13], 64 µg/mL (≈ 209 µM) in test [14], 4 µg/mL (≈ 13.1 µM) in test [15] and 4 µg/mL (≈ 13.1 µM) in test [16].
As for `C=CCCCCCCCC[C@@H]1C[C@H](C[C@@H](O)CO)C(=O)O1` [RUBRENOLIDE], the MIC stood at 16 µg/mL (≈ 53.6 µM) in test [5]; 32 µg/mL (≈ 107 µM) in test [17]; 16 µg/mL (≈ 53.6 µM) in test [6]; 64 µg/mL (≈ 214 µM) in [18]; 16 µg/mL (≈ 53.6 µM) in test [9]; 8 µg/mL (≈ 26.8 µM) in test [10]. Further, the MIC in test [11] is 128 µg/mL (≈ 429 µM); in [12], 8 µg/mL (≈ 26.8 µM); in [13], 8 µg/mL (≈ 26.8 µM); in [14] it was 256 µg/mL (≈ 858 µM); in test [19], 256 µg/mL (≈ 858 µM); in test [15] it was 64 µg/mL (≈ 214 µM). The MIC was 4 µg/mL (≈ 13.4 µM) in test [20], 64 µg/mL (≈ 214 µM) in [21], 32 µg/mL (≈ 107 µM) in test [16] and 16 µg/mL (≈ 53.6 µM) in [22].
On to `CCC(C)n1ncn(-c2ccc(N3CCN(c4ccc(OCC5COC(Cn6cncn6)(c6ccc(Cl)cc6Cl)O5)cc4)CC3)cc2)c1=O` (centres undefined) [ITRACONAZOLE], for which the minimal inhibitory concentration (MIC) in test [5] was 0.5 µg/mL (≈ 0.709 µM); in test [17], 0.25 µg/mL (≈ 0.354 µM); in test [6], 0.25 µg/mL (≈ 0.354 µM); in test [18], 0.5 µg/mL (≈ 0.709 µM); in [9], 16 µg/mL (≈ 22.7 µM); in [10], 0.125 µg/mL (≈ 0.177 µM). In addition, the MIC in test [11] is 16 µg/mL (≈ 22.7 µM); in test [12] it was 0.25 µg/mL (≈ 0.354 µM); in [13], 0.125 µg/mL (≈ 0.177 µM); in test [14], 0.975 µg/mL (≈ 1.38 µM); in test [19], 2 µg/mL (≈ 2.83 µM); in test [15], 0.5 µg/mL (≈ 0.709 µM). The MIC in [20] was 0.5 µg/mL (≈ 0.709 µM); in [21] it was 16 µg/mL (≈ 22.7 µM); in test [16] it was 0.25 µg/mL (≈ 0.354 µM); in [22], more than 16 µg/mL.
Turning to `C#CCCCCCCCC[C@@H]1C[C@H](C[C@@H](O)CO)C(=O)O1` [RUBRYNOLIDE], the MIC in [5] worked out at 32 µg/mL (≈ 108 µM); in test [17], 128 µg/mL (≈ 432 µM); in test [6] it was 32 µg/mL (≈ 108 µM); in test [18], 128 µg/mL (≈ 432 µM); in test [9] it was 32 µg/mL (≈ 108 µM); in [10], 32 µg/mL (≈ 108 µM). In addition, the MIC in test [11] is 64 µg/mL (≈ 216 µM); in [12] it was 32 µg/mL (≈ 108 µM); in test [13], 32 µg/mL (≈ 108 µM); in [14], 32 µg/mL (≈ 108 µM); in [19], 128 µg/mL (≈ 432 µM); in test [15] it was more than 256 µg/mL. The minimal inhibitory concentration (MIC) in test [20] was 32 µg/mL (≈ 108 µM); in [21], 64 µg/mL (≈ 216 µM); in test [16], 128 µg/mL (≈ 432 µM); in [22], 32 µg/mL (≈ 108 µM).

What is called MIC is the lowest concentration that inhibits growth of the organism. Read a high MIC as weaker potency.
